Data set [1] is described as follows: Cytotoxicity against chinese hamster V79 cells assessed as survival fraction under normoxic condition at 20 uM after 7 days by crystal violet staining relative to control. The class given is cell-based, Cricetulus griseus. As to conditions: read-out: Activity. Put shortly:
(§1)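 Exponential-phase V79 cells trypsinized into gassed suspension culture (2 × 10^4 cells/mL, EMEM, 10% FBS, 10 mM HEPES). Compound added 30 min after gassing began, in duplicate flasks, with a DMSO control; exposure 2 h. Cells then plated for colony formation at 37 °C, 5% CO2, for 7 days and stained with crystal violet. Colonies >64 cells counted; survival = PEtreated/PEcontrol × 100; means of two experiments.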

Data set [2] concerns V79. The experiment in a line: Cytotoxicity against chinese hamster V79 cells assessed as survival fraction under hypoxic condition at 20 uM after 7 days by crystal violet staining relative to control. The class given is functional, Cricetulus griseus. Put shortly:
(§2)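 V79 Chinese hamster lung fibroblasts grown in EMEM with 10% FBS, then set up as suspension cultures (2 × 10^4 cells/mL, EMEM, 10% FBS, 10 mM HEPES) under simulated hypoxic gassing. Compound in DMSO added 30 min after gassing began, duplicate flasks per dose, 2 h exposure. Cells then plated and grown 7 days at 37 °C, stained with crystal violet, and colonies >64 cells counted. Survival = PEtreated/PEcontrol × 100.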

Data set [3] concerns Calf thymus DNA. The data set can be described thus: Binding affinity to calf thymus DNA assessed as ratio of final absorbance area to absorbance of compound at 100 uM after 24 hrs by UV spectrophotometer analysis. The class given is nucleic-acid assay. As to conditions: Bos taurus. Put shortly:
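Calf thymus DNA in 10 mM Tris-HCl, pH 7.4. Compound stock 10^-4 M (≤5% solvent), diluted with water to 2 × 10^-5 M, then mixed 1:1 with DNA solution. Rotated 24 h; UV spectra taken at 20 °C in a 1-cm cell. Areas of a 20 nm band at λmax at 0 and 24 h; reported as a24/a0.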

Data set [4] deals with V79. The data set can be described thus: Cytotoxicity against chinese hamster V79 cells assessed as concentration required to kill 99% cells under hypoxic condition after 7 days by crystal violet staining relative to control. The class given is functional, Cricetulus griseus. In a few lines: as §2
Data set [5] can be described thus: Cytotoxicity against chinese hamster V79 cells assessed as survival fraction under normoxic condition at 10 uM after 7 days by crystal violet staining relative to control. The class given is cell-based, Cricetulus griseus. As to conditions: read-out: Activity. Put shortly: as §1
Data set [6] relates to V79. The data set can be described thus: Hypoxic cytotoxicity ratio, concentration required to kill 99% chinese hamster V79 cells under normoxic condition to hypoxic condition. The class given is functional, Cricetulus griseus. Put shortly:
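Clonogenic V79 suspension-culture assay run under both air and hypoxic gassing. Cells exposed 2 h in duplicate flasks per dose, then colonies counted after 7 days with crystal violet. Dose–response curves give the dose producing 1% of control survival in each condition. Ratio = air dose divided by hypoxic dose.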

Data set [7] relates to V79. The experiment in a line: Cytotoxicity against chinese hamster V79 cells assessed as survival fraction under hypoxic condition at 10 uM after 7 days by crystal violet staining relative to control. The class given is functional, Cricetulus griseus. In a few lines:
as §2

Data set [8] relates to Calf thymus DNA. The data set can be described thus: Binding affinity to calf thymus DNA assessed as fluorescence quenching at 20 uM after 24 hrs by fluorescence spectroscopy analysis. The class given is nucleic-acid assay. Also noted: unit not given here. Conditions: Bos taurus.

The results in this text go back to ChEMBL document CHEMBL1287653, “Structural modifications on the phenazine N,N'-dioxide-scaffold looking for new selective hypoxic cytotoxins” (Eur J Med Chem, 2010).

In the case of `O=C(CCl)Oc1ccc2c(c1)[n+]([O-])c1cc(Br)ccc1[n+]2[O-]`, the viability at 168 h, 20 µM in data set [1] was determined as 84%. Also, the Activity in the data set with V79 [2] was 62%.

With `Cc1cc2c(cc1F)[n+]([O-])c1ccc(O)cc1[n+]2[O-]`, the viability at 168 h, 20 µM in data set [1] was determined as 100%. Besides, the Activity in the data set with V79 [2] amounted to 95%. Further, in the data set on Calf thymus DNA [3], the Ratio was determined as 0.83.

With `[O-][n+]1c2ccc(Br)cc2[n+]([O-])c2cc(OCc3ccccc3)ccc21`, the viability at 168 h, 20 µM in data set [1] was 86%. In addition, the Activity in the data set on V79 [2] was determined as 90%. Besides, the Ratio with Calf thymus DNA [3] was 0.88.

Consider `COc1cc(NS(C)(=O)=O)ccc1Nc1c2ccccc2nc2ccccc12`, for which the Ratio in the data set with Calf thymus DNA [3] was 0.3.

For `Cc1cc2c(cc1F)[n+]([O-])c1ccc(N)cc1[n+]2[O-]`, in data set [1], the viability at 168 h, 20 µM came to 88%. Besides, the Activity with V79 [2] amounted to 15%. The Ratio in the data set on Calf thymus DNA [3] is 0.85.

As to `Cc1ccc2c(c1)[n+]([O-])c1cc(O)c3ncccc3c1[n+]2[O-]`, the viability at 168 h, 20 µM in data set [1] came to 49%. Moreover, in the data set with V79 [2], the Activity amounted to 46%.

As for `Nc1ccc2c(c1)[n+]([O-])c1cc(Cl)c(Cl)cc1[n+]2[O-]`, the viability at 168 h, 20 µM in data set [1] worked out at 2%. Besides, the Activity is 10 µM with V79 [4], 0% with V79 [2] and 18% with V79 [7]. The Ratio is 0.98 in the data set on Calf thymus DNA [3] and 0.9 in the data set on V79 [6]. For the same compound, the viability at 168 h, 10 µM in data set [5] amounted to 3%.

As for `CC[n+]1c(-c2ccccc2)c2cc(N)ccc2c2ccc(N)cc21`, in the data set on Calf thymus DNA [3], the Ratio was 0.5.

Take `Cc1ccc2nc3ccc(N)cc3nc2c1`: in the data set on Calf thymus DNA [8], the Kq amounted to 6.1. The viability at 168 h, 20 µM in data set [1] is 98%. In addition, the Activity with V79 [2] was determined as 100%. Also, in the data set with Calf thymus DNA [3], the Ratio came out at 0.85.

Consider `CN1CCN(c2ccc3[nH]c(-c4ccc5[nH]c(-c6ccc(O)cc6)nc5c4)nc3c2)CC1`, for which, in the data set on Calf thymus DNA [3], the Ratio is 0.57.

Regarding `Nc1ccc2nc3ccc(Br)cc3nc2c1`, the Kq with Calf thymus DNA [8] came to 7.3. Further, in data set [1], the viability at 168 h, 20 µM came out at 0%. Moreover, the Activity in the data set on V79 [2] was 0%. Besides, the Ratio in the data set with Calf thymus DNA [3] is 0.9.

`Nc1ccc2c(c1)nc1cc(Br)ccc1[n+]2[O-]`: in the data set with Calf thymus DNA [8], the Kq was found to be 4.2. In addition, in data set [1], the viability at 168 h, 20 µM amounted to 0%. Also, the Activity with V79 [2] is listed as 0%. The Ratio in the data set on Calf thymus DNA [3] came to 0.92.

For the compound `O=C1c2c(O)ccc(O)c2C(=O)c2c(NCCNCCO)ccc(NCCNCCO)c21`, the Ratio with Calf thymus DNA [3] is 0.

Consider `Cc1ccc2c(c1)nc1cc(N)ccc1[n+]2[O-]`, for which the Kq in the data set on Calf thymus DNA [8] was found to be 5.3. In addition, in data set [1], the viability at 168 h, 20 µM is 100%. Also, the Activity in the data set on V79 [2] worked out at 100%. The Ratio in the data set with Calf thymus DNA [3] was determined as 0.92.

As for `Nc1ccc2c(c1)[n+]([O-])c1cc(F)ccc1[n+]2[O-]`, the Kq with Calf thymus DNA [8] is 7.8. Also, in data set [1], the viability at 168 h, 20 µM was 0%. The figures for the Activity with V79 [4], in the data set with V79 [2] and in the data set on V79 [7] were 2.5 µM, 0% and 0%, respectively. The results for the Ratio with Calf thymus DNA [3] and with V79 [6] were 0.88 and 6.8, respectively. The viability at 168 h, 10 µM in data set [5] came to 30%.

Consider `[O-][n+]1c2ccc(O)cc2[n+]([O-])c2cc(Cl)c(Cl)cc21`, for which, in data set [1], the viability at 168 h, 20 µM is 1%. Further, the values for the Activity in the data set on V79 [2] and in the data set on V79 [7] were 0% and 8%, respectively. Also, the Ratio in the data set on Calf thymus DNA [3] was 0.96. For the same compound, the viability at 168 h, 10 µM in data set [5] was 0%.
